According to ChEMBL document CHEMBL5375970, “Discovery of Potent and Selective WDR5 Proteolysis Targeting Chimeras as Potential Therapeutics for Pancreatic Cancer” (J Med Chem, 2023):
Active and inactive are the calls of the source. No cut-off for these calls is given here.

Tests used:
Type in all cases: cell-based
[1] = target: T1, Protein cereblon/LIM domain-containing protein 1 (Homo sapiens) (UniProt Q96SW2+Q9UGP4); assay: PROTAC activity at CRBN/LIMD1 in human MV4-11 cells assessed as degradation of IKZF1 protein at 2 uM incubated for 18 hrs by Western blotting analysis
T1 sequence (Q96SW2 whole entry, looked up, the tested form may be a part): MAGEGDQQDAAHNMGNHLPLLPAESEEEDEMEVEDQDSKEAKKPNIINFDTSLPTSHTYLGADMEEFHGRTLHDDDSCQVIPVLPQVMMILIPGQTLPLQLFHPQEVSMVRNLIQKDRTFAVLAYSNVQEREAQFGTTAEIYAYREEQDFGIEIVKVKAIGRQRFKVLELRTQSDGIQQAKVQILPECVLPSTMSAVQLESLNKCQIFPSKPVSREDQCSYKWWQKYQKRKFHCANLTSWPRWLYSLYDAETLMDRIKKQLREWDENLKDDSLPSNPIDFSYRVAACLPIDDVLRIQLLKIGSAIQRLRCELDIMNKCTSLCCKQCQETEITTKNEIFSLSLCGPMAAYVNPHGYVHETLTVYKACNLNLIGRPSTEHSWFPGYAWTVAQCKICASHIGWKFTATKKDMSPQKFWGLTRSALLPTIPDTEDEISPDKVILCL
T1 sequence (Q9UGP4 whole entry, looked up, the tested form may be a part): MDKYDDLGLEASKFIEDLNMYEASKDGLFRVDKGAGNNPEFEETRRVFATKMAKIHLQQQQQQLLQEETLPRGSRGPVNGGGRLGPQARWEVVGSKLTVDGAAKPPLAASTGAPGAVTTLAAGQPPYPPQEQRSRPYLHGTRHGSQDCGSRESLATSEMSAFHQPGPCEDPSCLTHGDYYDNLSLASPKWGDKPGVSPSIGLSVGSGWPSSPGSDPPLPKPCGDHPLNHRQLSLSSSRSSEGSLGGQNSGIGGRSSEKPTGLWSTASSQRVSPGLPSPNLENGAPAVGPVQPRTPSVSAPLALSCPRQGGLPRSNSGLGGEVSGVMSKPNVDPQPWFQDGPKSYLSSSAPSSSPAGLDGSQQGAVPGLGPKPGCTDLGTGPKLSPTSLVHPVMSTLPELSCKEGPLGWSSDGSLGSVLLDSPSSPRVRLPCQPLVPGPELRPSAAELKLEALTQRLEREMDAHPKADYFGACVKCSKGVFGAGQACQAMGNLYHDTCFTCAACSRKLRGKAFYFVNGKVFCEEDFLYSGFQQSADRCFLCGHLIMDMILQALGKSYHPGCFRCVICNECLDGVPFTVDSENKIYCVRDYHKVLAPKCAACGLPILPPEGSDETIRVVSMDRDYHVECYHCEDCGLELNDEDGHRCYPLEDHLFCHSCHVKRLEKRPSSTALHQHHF
How it was run: (§1)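 MV4;11 cells (RPMI 1640, 10% FBS) and MIA PaCa-2 cells (DMEM, 10% FBS) treated with DMSO or compound for 18 h. Whole-cell lysates immunoblotted for WDR5, IKZF1 (MV4;11 only) and LIMD1 (MV4;11 only), with tubulin as loading control and fluorescent secondary antibodies. Representative of at least two independent experiments.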

[2] = target: T2, Protein cereblon/WD repeat-containing protein 5 (Homo sapiens) (UniProt P61964+Q96SW2); assay: PROTAC activity at CRBN/WDR5 in human MV4-11 cells assessed as degradation of WDR5 protein at 0.5 uM incubated for 18 hrs by Western blotting analysis; how it was run: as §1
[3] = target: T3, Cereblon/Ikaros (Homo sapiens) (UniProt Q96SW2+Q13422); assay: PROTAC activity at CRBN/IKZF1 in human MV4-11 cells assessed as degradation of IKZF1 protein at 2 uM incubated for 18 hrs by Western blotting analysis; how it was run: as §1
[4] = target: T3, Cereblon/Ikaros (Homo sapiens); assay: PROTAC activity at CRBN/IKZF1 in human MV4-11 cells assessed as degradation of IKZF1 protein at 0.5 uM incubated for 18 hrs by Western blotting analysis; how it was run: as §1
[5] = target: T2, Protein cereblon/WD repeat-containing protein 5 (Homo sapiens); assay: PROTAC activity at CRBN/WDR5 in human MV4-11 cells assessed as degradation of WDR5 protein at 2 uM incubated for 18 hrs by Western blotting analysis; how it was run: as §1
[6] = target: T3, Cereblon/Ikaros (Homo sapiens); assay: PROTAC activity at CRBN/IKZF1 in human MV4-11 cells assessed as degradation of IKZF1 protein at 0.01 to 5 uM incubated for 18 hrs by Western blotting analysis; conditions: dose 0.01-5 µM; how it was run: as §1
[7] = target: T1, Protein cereblon/LIM domain-containing protein 1 (Homo sapiens); assay: PROTAC activity at CRBN/LIMD1 in human MV4-11 cells assessed as degradation of IKZF1 protein at 0.5 uM incubated for 18 hrs by Western blotting analysis; how it was run: as §1
[8] = target: T2, Protein cereblon/WD repeat-containing protein 5 (Homo sapiens); assay: PROTAC activity at CRBN/WDR5 in human MIA PaCa-2 cells assessed as degradation of WDR5 protein at 0.01 to 5 uM incubated for 18 hrs by Western blotting analysis; conditions: dose 0.01-5 µM; how it was run: as §1
[9] = target: T2, Protein cereblon/WD repeat-containing protein 5 (Homo sapiens); assay: PROTAC activity at CRBN/WDR5 in human MV4-11 cells assessed as degradation of WDR5 protein at 0.01 to 5 uM incubated for 18 hrs by Western blotting analysis; conditions: dose 0.01-5 µM; how it was run: as §1
[10] = target: von Hippel-Lindau disease tumor suppressor/WD repeat-containing protein 5 (Homo sapiens, UniProt P61964+P40337); assay: PROTAC activity at human VHL/human WDR5 wild type expressed in HEK293T cells assessed as degradation of WDR5 protein incubated for 3 days by Western blotting analysis; conditions: time 3.0 day
How it was run: (§2)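 HEK293T cells were lentivirally transduced with doxycycline-inducible (1 μg/mL) 3×FLAG WDR5 wild type, K32R or K296R and selected with puromycin for 4 days. The stable lines were treated with a concentration series for 72 h. Lysates were run on 4–12% SDS-PAGE and immunoblotted for WDR5 with a vinculin loading control, with at least two independent experiments.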

[11] = tested on: von Hippel-Lindau disease tumor suppressor/WD repeat-containing protein 5 (Homo sapiens), P61964+P40337 [K32R]; assay: PROTAC activity at human VHL/human WDR5 K32R mutant expressed in HEK293T cells assessed as degradation of WDR5 protein at 0.25 to 5 uM incubated for 3 days by Western blotting analysis; conditions: dose 0.25-5 µM, time 3.0 day; how it was run: as §2
[12] = tested on: von Hippel-Lindau disease tumor suppressor/WD repeat-containing protein 5 (Homo sapiens), P61964+P40337 [K296R]; assay: PROTAC activity at human VHL/human WDR5 K296R mutant expressed in HEK293T cells assessed as degradation of WDR5 protein at 0.25 to 5 uM incubated for 3 days by Western blotting analysis; conditions: dose 0.25-5 µM, time 3.0 day; how it was run: as §2

Activity [1]	Activity [2]	Activity [3]	Activity [4]	Activity [5]	Activity [6]	Activity [7]	Activity [8]	Activity [9]	Structure (SMILES)	Activity [10]	Activity [11]	Activity [12]
inactive	Active	inactive	inactive	Active	inactive	inactive	Active	Active	CN1CCN(c2ccc(-c3cccc(CN4CCN(CCNC(=O)CCCCCCCNC(=O)COc5cccc6c5C(=O)N(C5CCC(=O)NC5=O)C6=O)CC4)c3)cc2NC(=O)c2c[nH]c(=O)cc2C(F)(F)F)CC1 (stereo unspecified)			
									Cc1ncsc1-c1ccc([C@H](C)NC(=O)[C@@H]2C[C@@H](O)CN2C(=O)[C@@H](NC(=O)CNC(=O)c2ccc(F)c(-c3ccc(N4C[C@@H](C)N(C)[C@@H](C)C4)c(NC(=O)c4c[nH]c(=O)cc4C(F)(F)F)c3)c2)C(C)(C)C)cc1	Dose-Dependent Effect	Active	inactive
inactive	Active	inactive	inactive	Active		inactive			CN1CCN(c2ccc(-c3cccc(CN4CCN(CCNC(=O)CCCCNC(=O)COc5cccc6c5C(=O)N(C5CCC(=O)NC5=O)C6=O)CC4)c3)cc2NC(=O)c2c[nH]c(=O)cc2C(F)(F)F)CC1 (stereo unspecified)			
					inactive		Active	Active	C[C@@H]1CN(c2ccc(-c3cc(C(=O)NCCCCCCCNC(=O)COc4cccc5c4C(=O)N(C4CCC(=O)NC4=O)C5=O)ccc3F)cc2NC(=O)c2c[nH]c(=O)cc2C(F)(F)F)C[C@H](C)N1C (stereo partly specified)			
